According to ChEMBL document CHEMBL1145518, “Potent immune-modulating and anticancer effects of NKT cell stimulatory glycolipids” (2007):
Calls of active or inactive are those of the source. The calls are words filed in the database; no cut-off is given here.

Experiments:
Mus musculus [1] = experiment: Activation of natural killer cells in BALB/c mouse at 2 ug, iv after 72 hrs by flow cytometry; format: functional, organism-based
Outline: (§1)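 BALB/c mice (n = 4/group) were given 100 μl of glycolipid at 20 μg/ml in saline i.v., or 100 μl of 1% DMSO. Spleens were harvested after 72 h and splenocyte subsets counted by flow cytometry: mature DCs as CD11c+/CD80+/CD86+, activated NK as U5A2-13Ag+/CD3−/CD69+, activated NKT as U5A2-13Ag+/CD3+/CD69+. Assays were run in duplicate, mean ± SD.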

4T1 = experiment: Antitumor activity in mouse 4T1 cells xenografted BALB/c mouse assessed as suppression of tumor growth at 2 ug, iv; format: functional, cell-based
Outline: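 BALB/c mice (n = 6) were inoculated s.c. with 4T1 breast cancer cells. From day 3 they were treated i.v. with glycolipid or vehicle twice weekly for 4 weeks. Tumor volume was recorded every 3 days for 1 month, and survival was monitored up to 54 days.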

NKT = experiment: Stimulation of cell expansion of human invariant CD161+/ Valpha24+/ CD56+/ CD3+ NKT cells by flow cytometry method; format: functional, cell-based
Outline: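 CD56+ NK/NKT mixtures (2 × 10^6) were isolated from human leukopaks with anti-CD56 microbeads. They were cocultured with 4 × 10^5 autologous immature CD14+ DCs pulsed with glycolipid at 3 μg/ml, or with 0.3% DMSO, on day 2 for 18 h. Suspension cells were then transferred and kept in 100 units/ml IL-2 with fresh medium every 3 days. On day 9, CD161+/Vα24TCR+ cells were gated by flow cytometry and total Vα24i NKT cells counted. Triplicates, mean ± SD.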

Mus musculus [2] = experiment: Activation of NKT cells in BALB/c mouse at 2 ug, iv after 72 hrs by flow cytometry; format: functional, organism-based; outline: as §1
TC1 = experiment: Antitumor activity in TC1 cells xenografted C57BL/6 mouse assessed as suppression of tumor growth at 2 ug, iv; format: functional, cell-based
Outline: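 C57BL/6 mice (n = 5/group) were inoculated i.v. with TC-1 lung cancer cells. They were then treated i.v. with 2 μg glycolipid per mouse, or 100 μl of 1% DMSO, twice weekly for 4 weeks. Kaplan–Meier survival and body weight were followed, with tumor-free mice as an additional control.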

[3] = Induction of RANTES secretion in human CD161+ CD3+ NKT cells at 10 ug/ml after 18 hrs relative to basal level; format: functional
Outline: (§2)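 Human Vα24i NKT cell lines were expanded for 10 days on irradiated (3,000 rad) autologous immature DCs with 10 units/ml IL-2. The cells (1 × 10^5) were cocultured with 5 × 10^4 irradiated immature CD14+ DCs plus glycolipid at 10 μg/ml. Supernatants were collected at 18 h and read on a 22-plex Luminex bead panel. Triplicates, mean ± SD.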

[4] = Induction of IL4 secretion in human CD161+ CD3+ NKT cells at 10 ug/ml after 18 hrs relative to basal level; format: functional; outline: as §2
[5] = Induction of IL6 secretion in human CD161+ CD3+ NKT cells at 10 ug/ml after 18 hrs relative to basal level; format: functional; outline: as §2
[6] = Induction of GM-CSF secretion in human CD161+ CD3+ NKT cells at 10 ug/ml after 18 hrs relative to basal level; format: functional; outline: as §2
[7] = Induction of MIPalpha secretion in human CD161+ CD3+ NKT cells at 10 ug/ml after 18 hrs relative to basal level; format: functional; outline: as §2
[8] = Induction of TNFalpha secretion in human CD161+ CD3+ NKT cells at 10 ug/ml after 18 hrs relative to basal level; format: functional; outline: as §2
[9] = Induction of IL12p40 secretion in human CD161+ CD3+ NKT cells at 10 ug/ml after 18 hrs relative to basal level; format: functional; outline: as §2
[10] = Induction of IL10 secretion in human CD161+ CD3+ NKT cells at 10 ug/ml after 18 hrs relative to basal level; format: functional; outline: as §2
[11] = Induction of IFN-gamma secretion in human CD161+ CD3+ NKT cells at 10 ug/ml after 18 hrs relative to basal level; format: functional; outline: as §2
[12] = Induction of MCP1 secretion in human CD161+ CD3+ NKT cells at 10 ug/ml after 18 hrs relative to basal level; format: functional; outline: as §2
[13] = Induction of IL2 secretion in human CD161+ CD3+ NKT cells at 10 ug/ml after 18 hrs relative to basal level; format: functional; outline: as §2
Mus musculus [14] = experiment: Activation of dendritic cells in BALB/c mouse at 2 ug, iv after 72 hrs by flow cytometry; format: functional, organism-based; outline: as §1
[15] = Induction of IL3 secretion in human CD161+ CD3+ NKT cells at 10 ug/ml after 18 hrs relative to basal level; format: functional; outline: as §2
[16] = Induction of IL12p70 secretion in human CD161+ CD3+ NKT cells at 10 ug/ml after 18 hrs relative to basal level; format: functional; outline: as §2
[17] = Induction of IL13 secretion in human CD161+ CD3+ NKT cells at 10 ug/ml after 18 hrs relative to basal level; format: functional; outline: as §2
[18] = Induction of IL8 secretion in human CD161+ CD3+ NKT cells at 10 ug/ml after 18 hrs relative to basal level; format: functional; outline: as §2
[19] = Induction of IL15 secretion in human CD161+ CD3+ NKT cells at 10 ug/ml after 18 hrs relative to basal level; format: functional; outline: as §2
Mus musculus [20] = experiment: Induction of RANTES secretion in BALB/c mouse serum at 2 ug, iv after 2 hrs relative to control; format: functional
Outline: (§3)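 BALB/c mice received an i.v. injection of 100 μl of glycolipid diluted to 20 μg/ml in saline from DMSO stock, with 1% DMSO as vehicle. Serum cytokines/chemokines were measured at 2 and 18 h after injection.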

Mus musculus [21] = experiment: Induction of IFN-gamma secretion in BALB/c mouse serum at 2 ug, iv after 18 hrs relative to control; format: functional; outline: as §3
Mus musculus [22] = experiment: Induction of IL4 secretion in BALB/c mouse serum at 2 ug, iv after 2 hrs relative to control; format: functional; outline: as §3
Mus musculus [23] = experiment: Induction of IL12p40 secretion in BALB/c mouse serum at 2 ug, iv after 18 hrs relative to control; format: functional; outline: as §3
Mus musculus [24] = experiment: Induction of IL1-beta secretion in BALB/c mouse serum at 2 ug, iv after 18 hrs relative to control; format: functional; outline: as §3
Mus musculus [25] = experiment: Induction of IL10 secretion in BALB/c mouse serum at 2 ug, iv after 18 hrs relative to control; format: functional; outline: as §3
Mus musculus [26] = experiment: Induction of KC secretion in BALB/c mouse serum at 2 ug, iv after 2 hrs relative to control; format: functional; outline: as §3
Mus musculus [27] = experiment: Induction of IL3 secretion in BALB/c mouse serum at 2 ug, iv after 2 hrs relative to control; format: functional; outline: as §3
Mus musculus [28] = experiment: Induction of MCP1 secretion in BALB/c mouse serum at 2 ug, iv after 2 hrs relative to control; format: functional; outline: as §3
Mus musculus [29] = experiment: Induction of TNFalpha secretion in BALB/c mouse serum at 2 ug, iv after 18 hrs relative to control; format: functional; outline: as §3
Mus musculus [30] = experiment: Induction of IL13 secretion in BALB/c mouse serum at 2 ug, iv after 2 hrs relative to control; format: functional; outline: as §3
Mus musculus [31] = experiment: Induction of GM-CSF secretion in BALB/c mouse serum at 2 ug, iv after 2 hrs relative to control; format: functional; outline: as §3
Mus musculus [32] = experiment: Induction of IL6 secretion in BALB/c mouse serum at 2 ug, iv after 2 hrs relative to control; format: functional; outline: as §3
Mus musculus [33] = experiment: Induction of IL12p70 secretion in BALB/c mouse serum at 2 ug, iv after 18 hrs relative to control; format: functional; outline: as §3
Mus musculus [34] = experiment: Activation of B cells in BALB/c mouse at 2 ug, iv after 72 hrs by flow cytometry; format: functional, organism-based
Mus musculus [35] = experiment: Induction of IL2 secretion in BALB/c mouse serum at 2 ug, iv after 2 hrs relative to control; format: functional; outline: as §3
Mus musculus [36] = experiment: Induction of MIPbeta secretion in BALB/c mouse serum at 2 ug, iv after 2 hrs relative to control; format: functional; outline: as §3
Mus musculus [37] = experiment: Increase in CD8/CD4 T cell ratio in BALB/c mouse at 2 ug, iv after 72 hrs by flow cytometry; format: functional, organism-based

Compound | Activity (Mus musculus [1]) | Activity (NKT) | Activity (Mus musculus [2]) | Activity [3] | Activity [4] | Activity [5] | Activity [6] | Activity [7] | Activity [8] | Activity [9] | Activity [10] | Activity [11] | Activity [12] | Activity [13] | Activity (Mus musculus [14]) | Activity [15] | Activity [16] | Activity [17] | Activity [18] | Activity [19] | other results
CCCCCCCCCCCCCCCCCCCCCCCCCC(=O)N[C@@H](CO[C@H]1O[C@H](CO)[C@H](O)[C@H](O)[C@H]1O)[C@H](O)[C@H](O)CCCCc1ccccc1 | Active | Active | Active | 2 | 2.8 | 1.9 | 5.8 | 3.5 | 3.4 | 1.8 | 2 | 3.9 | 1.8 | 1.9 | Active | 2.6 | 2.1 | 1.8 | 2.3 | 2.3 | Activity (4T1): Active; Activity (TC1): Active
CCCCCCCCCCCCCCCCCCCCCCCCCC(=O)N[C@@H](CO[C@H]1O[C@H](CO)[C@H](O)[C@H](OS(=O)(=O)[O-])[C@H]1O)[C@H](O)[C@H](O)CCCCCCCCCCCCCC.[Na+] | Active | Active | Active | 1.6 | 2.7 | 2.7 | 6.6 | 3.4 | 8.4 | 2 | 2.5 | 3.3 | 1.4 | 2.4 | Active | 3.3 | 2.8 | 1.6 | 2.2 | 2.3 | Activity (Mus musculus [20]): 1.6; Activity (Mus musculus [21]): 160.8; Activity (Mus musculus [22]): 42.9; Activity (Mus musculus [23]): 2.1; Activity (Mus musculus [24]): 3.2; Activity (Mus musculus [25]): 2.4; Activity (Mus musculus [26]): 16.4; Activity (Mus musculus [27]): 1.8; Activity (Mus musculus [28]): 14.8; Activity (Mus musculus [29]): 36.3; Activity (Mus musculus [30]): 2.4; Activity (Mus musculus [31]): 7.3; Activity (Mus musculus [32]): 2.2; Activity (Mus musculus [33]): 1.4; Activity (Mus musculus [34]): Active; Activity (Mus musculus [35]): 22; Activity (Mus musculus [36]): 2.5
CCCCCCCCCCCCCC[C@@H](O)[C@@H](O)[C@H](CO[C@H]1O[C@H](CO)[C@H](O)[C@H](O)[C@H]1O)NC(=O)CCCCCCCCCCc1ccccc1 | Active | Active | Active | 1.6 | 1.9 | 2.1 | 5.4 | 3.4 | 7.4 | 2.1 | 1.8 | 6.2 | 0.6 | 3.9 | Active | 2.5 | 3 | 1.6 | 1.8 | 2.7 | Activity (4T1): Active; Activity (Mus musculus [20]): 2.2; Activity (Mus musculus [21]): 166.1; Activity (Mus musculus [22]): 49.6; Activity (Mus musculus [23]): 2.4; Activity (TC1): Active; Activity (Mus musculus [24]): 3.4; Activity (Mus musculus [25]): 1.3; Activity (Mus musculus [26]): 6.9; Activity (Mus musculus [27]): 1.9; Activity (Mus musculus [28]): 23.6; Activity (Mus musculus [29]): 45.6; Activity (Mus musculus [30]): 7.7; Activity (Mus musculus [31]): 2.7; Activity (Mus musculus [37]): Active; Activity (Mus musculus [32]): 5.8; Activity (Mus musculus [33]): 1.6; Activity (Mus musculus [34]): Active; Activity (Mus musculus [35]): 50.5; Activity (Mus musculus [36]): 5.1
